Experimental data from ChEMBL document CHEMBL1795294, “Modulation of the activity of histone acetyltransferases by long chain alkylidenemalonates (LoCAMs)” (Bioorg Med Chem, 2011).
Activity calls are given as the source filed them. The calls are words filed in the database; no cut-off is given here.

Columns and labels:
[1] = target: CREB-binding protein (Homo sapiens) (UniProt Q92793); experiment: Inhibition of human recombinant KAT3A expressed in Escherichia coli BL21 using histone H4 peptide as substrate at 50 uM after 2 hrs relative to control
CREB-binding protein (Homo sapiens), sequence (Q92793 2-2442 limits assumed): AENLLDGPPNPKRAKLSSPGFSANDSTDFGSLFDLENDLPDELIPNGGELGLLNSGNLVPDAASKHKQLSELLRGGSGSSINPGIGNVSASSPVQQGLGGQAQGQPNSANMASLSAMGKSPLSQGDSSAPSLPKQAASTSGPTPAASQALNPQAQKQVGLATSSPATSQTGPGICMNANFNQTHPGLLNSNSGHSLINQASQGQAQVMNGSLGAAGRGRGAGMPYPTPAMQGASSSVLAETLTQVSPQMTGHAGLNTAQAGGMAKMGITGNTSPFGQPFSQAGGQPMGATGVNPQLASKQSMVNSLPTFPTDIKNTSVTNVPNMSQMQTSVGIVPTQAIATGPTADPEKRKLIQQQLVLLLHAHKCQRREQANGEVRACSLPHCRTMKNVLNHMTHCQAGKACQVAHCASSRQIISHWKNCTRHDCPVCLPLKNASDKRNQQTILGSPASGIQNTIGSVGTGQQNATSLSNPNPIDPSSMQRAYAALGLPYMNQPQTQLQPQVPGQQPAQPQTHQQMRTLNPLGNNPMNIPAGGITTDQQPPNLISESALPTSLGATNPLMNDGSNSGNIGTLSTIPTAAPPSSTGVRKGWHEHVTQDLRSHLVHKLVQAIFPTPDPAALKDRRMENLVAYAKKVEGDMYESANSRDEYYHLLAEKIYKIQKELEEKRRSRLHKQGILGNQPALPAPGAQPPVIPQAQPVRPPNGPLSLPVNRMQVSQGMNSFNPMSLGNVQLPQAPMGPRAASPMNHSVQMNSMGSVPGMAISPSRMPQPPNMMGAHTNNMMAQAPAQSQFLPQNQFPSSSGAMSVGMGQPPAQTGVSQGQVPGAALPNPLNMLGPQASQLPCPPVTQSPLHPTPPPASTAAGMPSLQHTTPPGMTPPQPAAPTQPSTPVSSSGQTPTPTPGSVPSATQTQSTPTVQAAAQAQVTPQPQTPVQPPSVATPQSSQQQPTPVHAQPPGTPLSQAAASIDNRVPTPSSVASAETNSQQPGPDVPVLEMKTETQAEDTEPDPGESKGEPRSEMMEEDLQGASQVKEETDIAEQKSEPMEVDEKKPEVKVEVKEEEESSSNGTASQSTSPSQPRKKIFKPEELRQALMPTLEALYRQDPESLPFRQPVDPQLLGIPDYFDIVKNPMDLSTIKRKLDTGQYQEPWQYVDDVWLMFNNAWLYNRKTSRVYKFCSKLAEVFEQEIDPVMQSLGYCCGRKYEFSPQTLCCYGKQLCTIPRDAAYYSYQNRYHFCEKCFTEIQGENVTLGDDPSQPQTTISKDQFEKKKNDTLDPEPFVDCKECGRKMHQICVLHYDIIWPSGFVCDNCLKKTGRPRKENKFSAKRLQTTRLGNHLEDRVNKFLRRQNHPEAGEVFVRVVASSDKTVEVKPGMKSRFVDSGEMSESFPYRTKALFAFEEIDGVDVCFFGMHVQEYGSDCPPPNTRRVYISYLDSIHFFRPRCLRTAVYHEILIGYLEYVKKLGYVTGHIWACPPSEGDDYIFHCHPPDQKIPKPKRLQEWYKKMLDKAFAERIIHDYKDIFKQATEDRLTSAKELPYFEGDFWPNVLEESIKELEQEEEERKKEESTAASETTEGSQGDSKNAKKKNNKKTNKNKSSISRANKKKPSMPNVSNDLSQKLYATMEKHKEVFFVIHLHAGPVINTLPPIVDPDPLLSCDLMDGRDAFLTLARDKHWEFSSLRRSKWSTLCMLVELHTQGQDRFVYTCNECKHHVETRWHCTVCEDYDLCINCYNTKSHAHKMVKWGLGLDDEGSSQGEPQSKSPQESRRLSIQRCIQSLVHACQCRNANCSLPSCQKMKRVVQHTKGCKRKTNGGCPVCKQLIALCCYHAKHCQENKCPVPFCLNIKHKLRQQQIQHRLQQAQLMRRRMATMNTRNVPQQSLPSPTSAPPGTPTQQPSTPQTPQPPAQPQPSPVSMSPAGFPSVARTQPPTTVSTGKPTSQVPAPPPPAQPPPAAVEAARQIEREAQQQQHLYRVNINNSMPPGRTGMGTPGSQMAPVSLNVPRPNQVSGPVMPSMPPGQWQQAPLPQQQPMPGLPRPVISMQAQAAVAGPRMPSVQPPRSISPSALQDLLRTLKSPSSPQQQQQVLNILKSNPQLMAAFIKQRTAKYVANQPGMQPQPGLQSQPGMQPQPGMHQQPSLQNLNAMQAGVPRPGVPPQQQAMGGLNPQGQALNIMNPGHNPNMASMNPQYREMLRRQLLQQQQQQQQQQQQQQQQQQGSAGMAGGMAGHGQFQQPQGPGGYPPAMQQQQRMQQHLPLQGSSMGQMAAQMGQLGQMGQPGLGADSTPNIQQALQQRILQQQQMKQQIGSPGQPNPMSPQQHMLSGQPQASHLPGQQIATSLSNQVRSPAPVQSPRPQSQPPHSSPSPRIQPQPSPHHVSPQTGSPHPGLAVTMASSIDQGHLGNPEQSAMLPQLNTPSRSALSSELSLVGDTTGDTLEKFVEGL
Summary of the method: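 Recombinant CBP fragment (aa 1098–1877) from E. coli BL21, affinity purified. Spotted on P81 paper in triplicate, washed with TCA/acetone, scintillation DPM compared with negative control, expressed as %.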

[2] = target: Histone acetyltransferase KAT2B (Homo sapiens) (UniProt Q92831); experiment: Inhibition of human recombinant KAT2B using histone H4 peptide as substrate at 50 uM after 2 hrs
Histone acetyltransferase KAT2B (Homo sapiens), sequence (Q92831 whole entry, looked up, the tested form may be a part): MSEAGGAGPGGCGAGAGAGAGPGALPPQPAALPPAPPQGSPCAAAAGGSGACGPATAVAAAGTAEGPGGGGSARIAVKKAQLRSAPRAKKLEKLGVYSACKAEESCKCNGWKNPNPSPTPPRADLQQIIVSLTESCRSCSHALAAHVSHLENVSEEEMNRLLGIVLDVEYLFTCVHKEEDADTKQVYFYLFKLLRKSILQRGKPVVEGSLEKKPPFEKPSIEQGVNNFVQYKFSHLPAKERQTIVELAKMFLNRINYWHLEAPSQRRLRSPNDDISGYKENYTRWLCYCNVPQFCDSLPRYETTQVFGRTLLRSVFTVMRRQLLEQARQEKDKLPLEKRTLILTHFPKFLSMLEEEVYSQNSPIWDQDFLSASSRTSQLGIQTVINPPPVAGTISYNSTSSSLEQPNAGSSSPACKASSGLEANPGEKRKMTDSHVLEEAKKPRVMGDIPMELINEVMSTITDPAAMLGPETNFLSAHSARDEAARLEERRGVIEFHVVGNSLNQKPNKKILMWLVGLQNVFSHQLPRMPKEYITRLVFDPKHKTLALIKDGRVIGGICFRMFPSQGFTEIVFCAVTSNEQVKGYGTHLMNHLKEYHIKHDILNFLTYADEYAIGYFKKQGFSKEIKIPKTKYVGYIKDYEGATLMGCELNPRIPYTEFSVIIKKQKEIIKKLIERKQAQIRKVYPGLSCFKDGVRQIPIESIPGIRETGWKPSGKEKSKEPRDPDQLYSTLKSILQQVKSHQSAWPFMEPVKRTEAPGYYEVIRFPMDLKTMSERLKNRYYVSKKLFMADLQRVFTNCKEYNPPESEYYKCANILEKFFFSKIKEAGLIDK
Summary of the method: (§1)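 Human PCAF (200 ng) in KAT buffer with 10 µg histone H4 peptide (aa 2–24), 20 µM acetyl-CoA with 0.5 µCi/mL [3H]-acetyl-CoA, and compound at 50 µM final, 2 h at 37 °C. Spotted on P81 paper in triplicate, washed with TCA then acetone, scintillation counted. Activity given as % of untreated control (100%).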

U-937 [3] = experiment: Cell cycle arrest in human U937 cells assessed as accumulation at S phase at 25 uM after 30 hrs using propidium iodide staining by flow cytometry; format: functional, cell-based
Summary of the method: (§2)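 U937 cells kept at 200,000 cells/mL, 37 °C, 5% CO2, treated 30 h at 50 or 25 µM. Phase distribution by flow cytometry. Three independent experiments, mean ± SD.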

U-937 [4] = experiment: Induction of apoptosis in human U937 cells at 25 uM after 30 hrs using annexin V/propidium iodide double-staining by FACS analysis; format: functional, cell-based
Summary of the method: (§3)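 U937 cells at 200,000 cells/mL, 37 °C, 5% CO2, exposed 30 h at 50 or 25 µM. Dose–response runs used 5–200 µM, with IC50 taken as the concentration giving 50% apoptosis. Annexin V/propidium iodide double staining, apoptotic subpopulations counted by FACS. Three independent experiments, mean ± SD.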

U-937 [5] = experiment: Induction of granulocytic differentiation in human U937 after […] using propidium iodide staining by FACS analysis; format: functional, cell-based
U-937 [6] = experiment: Inhibition of histone acetyltransferase in human U937 cells assessed as inhibition of acetylation of histone H3 at K9 at 50 uM after 24 hrs by Western blotting; format: cell-based
Summary of the method: (§4)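 U937 cells treated 24 h at 50 µM. Acid-extracted histones (Triton buffer lysis, then 0.2 M HCl overnight at 4 °C) immunoblotted with site-specific antibodies (H3K9/K14/K18/K56ac, H4K5/K8/K16ac, pan-acetyl H4; 1:1000). Loading checked by Ponceau Red staining, or by histone H1 for pan-acetyl H4.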

U-937 [7] = experiment: Inhibition of histone acetyltransferase in human U937 cells assessed as inhibition of acetylation of histone H3 at K14 at 50 uM after 24 hrs by Western blotting; format: cell-based; summary of the method: as §4
U-937 [8] = experiment: Inhibition of histone acetyltransferase in human U937 cells assessed as inhibition of acetylation of histone H3 at K18 at 50 uM after 24 hrs by Western blotting; format: cell-based; summary of the method: as §4
U-937 [9] = experiment: Inhibition of histone acetyltransferase in human U937 cells assessed as inhibition of acetylation of histone H3 at K56 at 50 uM after 24 hrs by Western blotting; format: cell-based; summary of the method: as §4
U-937 [10] = experiment: Inhibition of histone acetyltransferase in human U937 cells assessed as inhibition of acetylation of histone H4 at K5 at 50 uM after 24 hrs by Western blotting; format: cell-based; summary of the method: as §4
U-937 [11] = experiment: Inhibition of histone acetyltransferase in human U937 cells assessed as inhibition of acetylation of histone H4 at K8 at 50 uM after 24 hrs by Western blotting; format: cell-based; summary of the method: as §4
U-937 [12] = experiment: Inhibition of histone acetyltransferase in human U937 cells assessed as inhibition of acetylation of histone H4 at K16 at 50 uM after 24 hrs by Western blotting; format: cell-based; summary of the method: as §4
U-937 [13] = experiment: Inhibition of histone acetyltransferase in human U937 cells assessed as increase of histone H3 acetylation level at 50 uM after 15 mins by Western blotting; format: cell-based
Summary of the method: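 U937 cells treated at 50 µM. Histones prepared by Triton extraction buffer lysis, then overnight 0.2 M HCl extraction at 4 °C, Bradford quantitation. Immunoblot with pan-acetyl-H3 antibody (1:1000), Ponceau Red staining as loading check.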

[14] = target: Histone deacetylase (Homo sapiens) (UniProt Q13547+O15379+Q9UBN7+Q92769+Q9UQL6+Q8WUI4+Q9BY41+Q96DB2+P56524+Q9UKV0+Q969S8); experiment: Inhibition of HDAC in human U937 cells at 50 uM after 15 mins by Western blotting; format: cell-based; conditions: U-937
MCF7 = experiment: Inhibition of histone acetyltransferase in human MCF7 cells assessed as increase of alpha-tubulin acetylation level at 15 and 30 uM after 15 mins by Western blotting
[15] = target: Histone acetyltransferase KAT2B (Homo sapiens) (UniProt Q92831); experiment: Increase of human recombinant KAT2B acetylation activity using histone H4 peptide as substrate at 50 uM after 2 hrs; summary of the method: as §1
U-937 [16] = experiment: Cell cycle arrest in human U937 cells assessed as accumulation at S phase at 50 uM after 30 hrs using propidium iodide staining by flow cytometry; format: functional, cell-based; summary of the method: as §2
U-937 [17] = experiment: Induction of apoptosis in human U937 cells at 50 uM after 30 hrs using annexin V/propidium iodide double-staining by FACS analysis; format: functional; summary of the method: as §3
U-937 [18] = experiment: Induction of apoptosis in human U937 cells after 30 hrs using annexin V/propidium iodide double-staining by FACS analysis; format: functional, cell-based; conditions: U-937, 30 h; summary of the method: as §3
U-937 [19] = experiment: Inhibition of histone acetyltransferase in human U937 cells assessed as increase of acetylation of histone H3 at K9 at 50 uM after 24 hrs by Western blotting; format: cell-based; summary of the method: as §4
U-937 [20] = experiment: Inhibition of histone acetyltransferase in human U937 cells assessed as increase of acetylation of histone H3 at K18 at 50 uM after 24 hrs by Western blotting; format: cell-based; summary of the method: as §4
U-937 [21] = experiment: Inhibition of histone acetyltransferase in human U937 cells assessed as increase of pan-acetylated histone H4 level at 50 uM after 24 hrs by Western blotting; format: cell-based; summary of the method: as §4
Albumin = Albumin (Bos taurus, UniProt P02769); experiment: Binding affinity to bovine serum albumin by surface plasmon resonance assay; conditions: cattle
Albumin, sequence (P02769 whole entry): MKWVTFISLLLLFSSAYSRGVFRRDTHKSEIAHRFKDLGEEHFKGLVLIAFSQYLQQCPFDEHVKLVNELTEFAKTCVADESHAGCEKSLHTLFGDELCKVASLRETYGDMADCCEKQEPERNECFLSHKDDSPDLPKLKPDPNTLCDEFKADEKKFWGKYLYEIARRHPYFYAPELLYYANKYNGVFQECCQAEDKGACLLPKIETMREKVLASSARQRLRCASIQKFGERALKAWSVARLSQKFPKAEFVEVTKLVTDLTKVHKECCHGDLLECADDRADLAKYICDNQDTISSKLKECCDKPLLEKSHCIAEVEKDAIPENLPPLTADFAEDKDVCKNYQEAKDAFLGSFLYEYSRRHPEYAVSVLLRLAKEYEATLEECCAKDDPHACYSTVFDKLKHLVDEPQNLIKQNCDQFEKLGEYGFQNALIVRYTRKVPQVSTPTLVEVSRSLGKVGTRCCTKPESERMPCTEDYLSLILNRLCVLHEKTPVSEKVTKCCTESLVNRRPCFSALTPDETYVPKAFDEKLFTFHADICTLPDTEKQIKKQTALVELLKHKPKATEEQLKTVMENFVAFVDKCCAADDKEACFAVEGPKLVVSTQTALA

[22] = target: Histone acetyltransferase p300 (Homo sapiens) (UniProt Q09472); experiment: Binding affinity to immobilized His6-tagged human full-length KAT3B expressed in Sf9 cells by surface plasmon resonance assay
[23] = target: Histone acetyltransferase p300 (Homo sapiens) (UniProt Q09472); experiment: Binding affinity to His6-tagged immobilized human KAT3B catalytic domain expressed in Sf9 cells by surface plasmon resonance assay

Structure (SMILES)	inhibition [1]	inhibition [2]	Activity (U-937 [3])	Activity (U-937 [4])	Activity (U-937 [5])	inhibition (U-937 [13])	inhibition [14]	inhibition (MCF7)	also measured
C=CC/C=C\C/C=C\CCCCCCCc1cccc(O)c1C(=O)O	62%	–	–	–	–	–	–	–	–
CCCCCCCCCCCCC=C(C(=O)OCC)C(=O)OCC	inactive	Active	inactive	inactive	inactive	–	–	–	inhibition (U-937 [6]): Active; inhibition (U-937 [7]): inactive; inhibition (U-937 [8]): Active; inhibition (U-937 [9]): inactive; inhibition (U-937 [10]): inactive; inhibition (U-937 [11]): inactive; inhibition (U-937 [12]): inactive
CCCCCCCCCCCCCCCC1C(=O)OC(C)(C)OC1=O	Active	Active	inactive	inactive	inactive	inactive	inactive	inactive	–
CCCCCCCCCCCCCCC(C)=C(C(=O)OCC)C(=O)OCC	Active	–	inactive	inactive	inactive	inactive	inactive	inactive	–
CCCCCCCCCCCCCCC(O)=C(C(=O)OCC)C(=O)OCC	52%	–	inactive	inactive	inactive	inactive	inactive	inactive	Activity [15]: Active
CCCCCCCCCCCCCCC(N)=C(C(=O)OCC)C(=O)OCC	–	–	inactive	inactive	inactive	–	–	–	–
CCCCCCCCCCCCCC(C(=O)OCC)C(=O)OCC	Active	Active	inactive	inactive	inactive	inactive	inactive	inactive	–
CCCCCCCCCCCCCC(C)=C(C(=O)OCC)C(=O)OCC	Active	–	inactive	inactive	inactive	inactive	inactive	inactive	–
CCCCCCCCCCCC=C(C(=O)OCC)C(=O)OCC	Active	Active	–	–	inactive	Active	–	inactive	Activity (U-937 [16]): Active; Activity (U-937 [17]): 60.2%; IC50 (U-937 [18]): 84.2 µM; inhibition (U-937 [19]): Active; inhibition (U-937 [20]): Active; inhibition (U-937 [21]): Active; inhibition (U-937 [7]): Active; inhibition (U-937 [9]): Active; inhibition (U-937 [10]): Active; inhibition (U-937 [11]): inactive; inhibition (U-937 [12]): Active; Activity (Albumin): Not Active; Activity [22]: Dose-dependent effect; Activity [23]: inactive
CCCCCCCCCCCCCCCC(C(=O)OCC)C(=O)OCC	Active	–	inactive	inactive	inactive	inactive	inactive	inactive	–
CCCCCCCCCCCCCC=C(C(=O)OCC)C(=O)OCC	Active	–	–	–	inactive	Active	inactive	inactive	Activity [15]: Active; Activity (U-937 [16]): Active; Activity (U-937 [17]): 51.8%; IC50 (U-937 [18]): 42.9 µM; inhibition (U-937 [6]): Active; inhibition (U-937 [7]): Active; inhibition (U-937 [8]): Active; inhibition (U-937 [9]): Active; inhibition (U-937 [10]): Active; inhibition (U-937 [11]): inactive; inhibition (U-937 [12]): Active; Activity (Albumin): Not Active; Activity [22]: Dose-dependent effect; Activity [23]: Dose-dependent effect
CCCCCCCCCCCCCCC(C(=O)OCC)C(=O)OCC	Active	–	inactive	inactive	inactive	inactive	inactive	inactive	–
CCCCCCCCCCC=C(C(=O)OCC)C(=O)OCC	Active	Active	–	–	inactive	Active	–	inactive	Activity (U-937 [16]): Active; Activity (U-937 [17]): 25.4%; IC50 (U-937 [18]): 156 µM; inhibition (U-937 [6]): Active; inhibition (U-937 [7]): Active; inhibition (U-937 [8]): Active; inhibition (U-937 [9]): Active; inhibition (U-937 [10]): Active; inhibition (U-937 [11]): inactive; inhibition (U-937 [12]): Active; Activity (Albumin): Not Active; Activity [22]: Dose-dependent effect; Activity [23]: inactive
CCCCCCCCCCCCCCC=C(C(C)=O)C(C)=O	79%	Active	–	–	inactive	Active	–	inactive	Activity (U-937 [16]): Active; Activity (U-937 [17]): Active; inhibition (U-937 [6]): Active; inhibition (U-937 [7]): Active; inhibition (U-937 [8]): inactive; inhibition (U-937 [9]): inactive; inhibition (U-937 [10]): inactive; inhibition (U-937 [11]): inactive; inhibition (U-937 [12]): inactive; Activity (Albumin): Not Active; Activity [22]: Dose-dependent effect; Activity [23]: inactive
CCCCCCCCCCCCCCC(Cl)=C(C(=O)OCC)C(=O)OCC	Active	–	inactive	inactive	inactive	inactive	inactive	inactive	Activity [15]: Active
CCCCCCCCCCCCCCCCC(O)=C(C(=O)OCC)C(=O)OCC	Active	–	inactive	inactive	inactive	inactive	inactive	inactive	–
CCCCCCCCCCCCCCC=C1C(=O)OC(C)(C)OC1=O	Active	Active	inactive	inactive	inactive	inactive	inactive	inactive	–
